Experimental data from different studies.
Protocols differ between the studies behind these lines.
Effect on: enzyme activity
Action: inhibitor
FLT3: Receptor-type tyrosine-protein kinase FLT3 (FLT3, Homo sapiens, UniProt P36888)

For CS(=O)(=O)Nc1cccc(-c2csc(NC(=O)CSc3nc4nccnc4c(=O)n3CCc3ccccc3)n2)c1, the inhibition was 8% (FLT3; 10 µM).
Cn1cnc(Br)c1C1=CN(c2ncnc3[nH]cnc23)CCS1 has an inhibition of 16.8% (FLT3; radiometric; 50 nM).
The inhibition of CNC(=O)c1ccccc1Nc1cc(Nc2ccc(N3CCOCC3)cc2OC)ncc1C(F)(F)F is reported as > 50% (FLT3; 0.1 µM).
The inhibition of Cn1cncc1C1=CN(c2ncnc3[nH]cnc23)CCS1 is reported as 22.2% (FLT3; radiometric; 50 nM).
With CCCS(=O)(=O)Nc1ccc(F)c(C(=O)c2c[nH]c3ncc(-c4ccc(Cl)cc4)cc23)c1F the inhibition was < 20% (FLT3; 1 µM).
For COc1cc2nccc(Oc3ccc(NC(=O)c4c5n(n(-c6ccc(F)cc6)c4=O)CCCC5)cc3)c2cc1OC, the inhibition was 49% (FLT3; 0.1 µM).
For CN(C)C1CCN(CC#Cc2nn(C3CCCC3)c3nc(NCc4ccccc4)ncc23)C1 (stereo not drawn), the inhibition was 13% (FLT3; FRET; 0.1 µM).
CNc1cccc2cc(C(=O)Nc3ccc(C(=O)O)cc3)c(=O)[nH]c12 gave an inhibition of 7.9% (FLT3; 10 µM).
COc1cc2ncnc(Nc3ccc(Oc4ccccc4)cc3C)c2cc1OC has an inhibition of 79% (FLT3; 1 µM).
CN1CC(Oc2cnc(C#N)cc2-c2ccn3nc(NC(=O)C4CC4)cc3c2)C1 gave an inhibition of 0% (FLT3; 1 µM).
The inhibition of COc1cc2ncnc(Nc3ccc(Oc4ccccc4)c(C)c3C)c2cc1OC is reported as 2% (Receptor-type tyrosine-protein kinase FLT3 (FLT3, Homo sapiens, UniProt P36888, D835Y); 1 µM).
With CCOc1cc(-c2nncn2C)ccc1Nc1ncc2cc(C)nc(NCC(C)(C)C)c2n1 the inhibition was 54% (FLT3; FRET; 1 µM).
